# According to ChEMBL document CHEMBL4689842, “EUbOPEN Chemogenomics Library wave 1” (2021):
# System: HEK-293T
# Test: Multiplex assay against HEK293T;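 on Population Tubulin-Different-Phenotype (%): share of the cells with healthy nuclei that show this phenotype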
# Format: toxicity, cell-based
# Details: human
# How it was run: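 At seeding, live cells were stained with Hoechst33342, BioTracker Green Microtubule Cytoskeleton Dye, MitoTracker Red and Annexin V Alexa Fluor 680. After compound addition they were imaged on a CQ1 microscope at 37°C and 5% CO2, and CellPathfinder machine-learning gating sorted them into Hoechst high-intensity objects or normal cells, with normal cells further split into healthy, pyknosed or fragmented nuclei and pyknosed cells into mitotic or apoptotic. Tubulin, mitochondrial-mass and membrane-permeability phenotypes are given as per cents of cells with healthy nuclei.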
# [1] = 12 h, 1 µM, compound concentration 1 uM, replicate 1
# [2] = 12 h, 1 µM, compound concentration 1 uM, replicate 2
# [3] = 12 h, 10 µM, compound concentration 10 uM, replicate 1
# [4] = 12 h, 10 µM, compound concentration 10 uM, replicate 2
# [5] = 24 h, 1 µM, compound concentration 1 uM, replicate 1
# [6] = 24 h, 1 µM, compound concentration 1 uM, replicate 2
# [7] = 24 h, 10 µM, compound concentration 10 uM, replicate 1
# [8] = 24 h, 10 µM, compound concentration 10 uM, replicate 2
# [9] = 48 h, 1 µM, compound concentration 1 uM, replicate 1
# [10] = 48 h, 1 µM, compound concentration 1 uM, replicate 2
# [11] = 48 h, 10 µM, compound concentration 10 uM, replicate 1
# [12] = 48 h, 10 µM, compound concentration 10 uM, replicate 2
structure (smiles),measurement,setting,value
CC(C)NC(=O)N1CC[C@H](NC2=Nc3cc(F)ccc3N(CC(F)F)c3ccc(Cl)cc32)C1,Population Apoptotic (%),[1],42%
same,Population Fragmented Nuclei (%),[1],19%
same,Population Healthy Nuclei (%),[1],34%
same,Population Hoechst High Intensity Objects (%),[1],18%
same,Population Membrane Permeable-Phenotype (%),[1],4%
same,Population Mitochondria Different-Phenotype (%),[1],78%
same,Population Mitotic Cells (%),[1],57%
same,Population Normal (%),[1],81%
same,Population Pyknosed Nuclei (%),[1],46%
same,Population Tubulin-Different-Phenotype (%),[1],34%
same,Total Cell Count,[1],170
same,Population Apoptotic (%),[2],8%
same,Population Fragmented Nuclei (%),[2],4%
same,Population Healthy Nuclei (%),[2],47%
same,Population Hoechst High Intensity Objects (%),[2],3%
same,Population Membrane Permeable-Phenotype (%),[2],13%
same,Population Mitochondria Different-Phenotype (%),[2],24%
same,Population Mitotic Cells (%),[2],91%
same,Population Normal (%),[2],96%
same,Population Pyknosed Nuclei (%),[2],47%
same,Population Tubulin-Different-Phenotype (%),[2],25%
same,Total Cell Count,[2],304
same,Population Apoptotic (%),[3],53%
same,Population Fragmented Nuclei (%),[3],24%
same,Population Healthy Nuclei (%),[3],38%
same,Population Hoechst High Intensity Objects (%),[3],22%
same,Population Membrane Permeable-Phenotype (%),[3],4%
same,Population Mitochondria Different-Phenotype (%),[3],91%
same,Population Mitotic Cells (%),[3],46%
same,Population Normal (%),[3],77%
same,Population Pyknosed Nuclei (%),[3],37%
same,Population Tubulin-Different-Phenotype (%),[3],79%
same,Total Cell Count,[3],163
same,Population Apoptotic (%),[4],20%
same,Population Fragmented Nuclei (%),[4],6%
same,Population Healthy Nuclei (%),[4],53%
same,Population Hoechst High Intensity Objects (%),[4],5%
same,Population Membrane Permeable-Phenotype (%),[4],10%
same,Population Mitochondria Different-Phenotype (%),[4],48%
same,Population Mitotic Cells (%),[4],79%
same,Population Normal (%),[4],94%
same,Population Pyknosed Nuclei (%),[4],40%
same,Population Tubulin-Different-Phenotype (%),[4],57%
same,Total Cell Count,[4],170
same,Population Apoptotic (%),[5],37%
same,Population Fragmented Nuclei (%),[5],20%
same,Population Healthy Nuclei (%),[5],39%
same,Population Hoechst High Intensity Objects (%),[5],20%
same,Population Membrane Permeable-Phenotype (%),[5],0%
same,Population Mitochondria Different-Phenotype (%),[5],75%
same,Population Mitotic Cells (%),[5],62%
same,Population Normal (%),[5],79%
same,Population Pyknosed Nuclei (%),[5],39%
same,Population Tubulin-Different-Phenotype (%),[5],32%
same,Total Cell Count,[5],178
same,Population Apoptotic (%),[6],15%
same,Population Fragmented Nuclei (%),[6],4%
same,Population Healthy Nuclei (%),[6],69%
same,Population Hoechst High Intensity Objects (%),[6],3%
same,Population Membrane Permeable-Phenotype (%),[6],8%
same,Population Mitochondria Different-Phenotype (%),[6],13%
same,Population Mitotic Cells (%),[6],84%
same,Population Normal (%),[6],96%
same,Population Pyknosed Nuclei (%),[6],25%
same,Population Tubulin-Different-Phenotype (%),[6],25%
same,Total Cell Count,[6],367
same,Population Apoptotic (%),[7],58%
same,Population Fragmented Nuclei (%),[7],17%
same,Population Healthy Nuclei (%),[7],32%
same,Population Hoechst High Intensity Objects (%),[7],25%
same,Population Membrane Permeable-Phenotype (%),[7],0%
same,Population Mitochondria Different-Phenotype (%),[7],94%
same,Population Mitotic Cells (%),[7],41%
same,Population Normal (%),[7],74%
same,Population Pyknosed Nuclei (%),[7],50%
same,Population Tubulin-Different-Phenotype (%),[7],69%
same,Total Cell Count,[7],161
same,Population Apoptotic (%),[8],37%
same,Population Fragmented Nuclei (%),[8],9%
same,Population Healthy Nuclei (%),[8],58%
same,Population Hoechst High Intensity Objects (%),[8],2%
same,Population Membrane Permeable-Phenotype (%),[8],6%
same,Population Mitochondria Different-Phenotype (%),[8],71%
same,Population Mitotic Cells (%),[8],62%
same,Population Normal (%),[8],97%
same,Population Pyknosed Nuclei (%),[8],32%
same,Population Tubulin-Different-Phenotype (%),[8],61%
same,Total Cell Count,[8],169
same,Population Apoptotic (%),[9],48%
same,Population Fragmented Nuclei (%),[9],22%
same,Population Healthy Nuclei (%),[9],37%
same,Population Hoechst High Intensity Objects (%),[9],21%
same,Population Membrane Permeable-Phenotype (%),[9],0%
same,Population Mitochondria Different-Phenotype (%),[9],32%
same,Population Mitotic Cells (%),[9],51%
same,Population Normal (%),[9],78%
same,Population Pyknosed Nuclei (%),[9],40%
same,Population Tubulin-Different-Phenotype (%),[9],28%
same,Total Cell Count,[9],189
same,Population Apoptotic (%),[10],17%
same,Population Fragmented Nuclei (%),[10],5%
same,Population Healthy Nuclei (%),[10],84%
same,Population Hoechst High Intensity Objects (%),[10],3%
same,Population Membrane Permeable-Phenotype (%),[10],4%
same,Population Mitochondria Different-Phenotype (%),[10],4%
same,Population Mitotic Cells (%),[10],82%
same,Population Normal (%),[10],96%
same,Population Pyknosed Nuclei (%),[10],10%
same,Population Tubulin-Different-Phenotype (%),[10],25%
same,Total Cell Count,[10],580
same,Population Apoptotic (%),[11],70%
same,Population Fragmented Nuclei (%),[11],28%
same,Population Healthy Nuclei (%),[11],39%
same,Population Hoechst High Intensity Objects (%),[11],19%
same,Population Membrane Permeable-Phenotype (%),[11],8%
same,Population Mitochondria Different-Phenotype (%),[11],74%
same,Population Mitotic Cells (%),[11],29%
same,Population Normal (%),[11],80%
same,Population Pyknosed Nuclei (%),[11],32%
same,Population Tubulin-Different-Phenotype (%),[11],62%
same,Total Cell Count,[11],181
same,Population Apoptotic (%),[12],48%
same,Population Fragmented Nuclei (%),[12],8%
same,Population Healthy Nuclei (%),[12],63%
same,Population Hoechst High Intensity Objects (%),[12],2%
same,Population Membrane Permeable-Phenotype (%),[12],5%
same,Population Mitochondria Different-Phenotype (%),[12],46%
same,Population Mitotic Cells (%),[12],51%
same,Population Normal (%),[12],97%
same,Population Pyknosed Nuclei (%),[12],28%
same,Population Tubulin-Different-Phenotype (%),[12],61%
same,Total Cell Count,[12],219
